According to PMC3806060 (Journal of medicinal chemistry, 2013):
“Also recorded” adds a separate entry of the source. Like-named read-outs stand apart in the source and are kept apart here. Values belong to the compound of their own block, whether it stands above or below them.

Assays:
[1] = cited from earlier work
[2] = biological target: T1, Bcl-2 (Homo sapiens, UniProt P10415); settings: read-out: Ki, binding to Bcl-2; cited from earlier work
[3] = biological target: Bcl-xL (Homo sapiens, UniProt Q07817); settings: read-out: Ki, binding to Bcl-xL; cited from earlier work
Bcl-xL, sequence (Q07817 whole entry): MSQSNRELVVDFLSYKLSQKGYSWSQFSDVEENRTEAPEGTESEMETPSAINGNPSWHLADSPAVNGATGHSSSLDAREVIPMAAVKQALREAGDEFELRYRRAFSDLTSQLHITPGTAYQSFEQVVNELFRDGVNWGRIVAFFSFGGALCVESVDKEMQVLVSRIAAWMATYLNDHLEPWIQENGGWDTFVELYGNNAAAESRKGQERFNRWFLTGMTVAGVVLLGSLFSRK

[4] = tested on: H146 small-cell lung cancer cell line; assay: Cell growth inhibition assay; format: cell-based, Human; settings: for Cellular activity in H146: at 1 μM; for Times less potent than compound 5 in H146 cell growth inhibition: versus 5; for Times less potent than compound 28 in H146 cell growth inhibition: versus 28
[5] = biological target: T1, Bcl-2; assay: FP based competitive binding assay, Bcl-2; settings: versus 4
[6] = tested on: H146 xenograft tumors; assay: Western blot of H146 xenograft tumor tissue for cleavage of PARP and caspase-3; format: in vivo, SCID mice; settings: single dose 15 mg/kg i.v., 3 and 6 h time points
In short: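 SCID mice carried subcutaneous H146 xenografts (5 × 10^6 cells with Matrigel) of approximately 100 mm3. They received a single 15 mg/kg i.v. dose of test compound or vehicle. Tumors were harvested at 3, 6 or 24 h, and western blot measured total and cleaved PARP and caspase-3.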

[7] = biological target: Mcl-1 (Homo sapiens, UniProt Q07820); assay: FP based competitive binding assay, Mcl-1; settings: at concentrations as high as 2 μM
Mcl-1, sequence (Q07820 whole entry): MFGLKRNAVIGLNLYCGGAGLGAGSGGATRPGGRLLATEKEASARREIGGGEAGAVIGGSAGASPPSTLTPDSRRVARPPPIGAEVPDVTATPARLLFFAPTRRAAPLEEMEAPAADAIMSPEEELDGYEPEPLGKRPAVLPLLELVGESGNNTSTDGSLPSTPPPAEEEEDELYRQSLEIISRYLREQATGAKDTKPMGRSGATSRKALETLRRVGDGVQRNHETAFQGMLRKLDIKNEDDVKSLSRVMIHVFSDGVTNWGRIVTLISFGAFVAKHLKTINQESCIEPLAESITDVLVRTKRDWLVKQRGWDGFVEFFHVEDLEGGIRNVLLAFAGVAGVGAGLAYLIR

[8] = tested on: H146 small-cell lung cancer xenograft; assay: Antitumor efficacy in the H146 xenograft tumor model; format: in vivo, SCID mice; settings: for Antitumor activity / Tumor regression: daily, 5 days a week for 2 weeks
In short: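 Subcutaneous dorsal xenografts in SCID mice: 5 × 10^6 H146 cells with Matrigel, one tumor per mouse. At 100–150 mm3 (mean 126 mm3), animals randomized into groups of 8. Vehicle or test compound given i.v. at 15 mg/kg, daily, 5 days/week for 2 weeks. Tumor size and body weight measured 3×/week during and 2×/week after dosing. Data are mean tumor volume ± SEM; two-way ANOVA and unpaired two-tailed t test, P < 0.05.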

[9] = tested on: small-cell lung cancer cell lines; format: cell-based, Human; settings: for IC50: Homo sapiens
In short: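 H146, H1963, H187 and H1417 small-cell lung cancer lines were maintained in RPMI-1640 with 10% FBS. Cells were exposed to various concentrations of test compound for 4 days. WST-8 was added for a further 1–2 h and absorbance read at 450 nm. IC50 was calculated against untreated cells, with at least three independent experiments per line.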

T1 sequence (P10415 whole entry): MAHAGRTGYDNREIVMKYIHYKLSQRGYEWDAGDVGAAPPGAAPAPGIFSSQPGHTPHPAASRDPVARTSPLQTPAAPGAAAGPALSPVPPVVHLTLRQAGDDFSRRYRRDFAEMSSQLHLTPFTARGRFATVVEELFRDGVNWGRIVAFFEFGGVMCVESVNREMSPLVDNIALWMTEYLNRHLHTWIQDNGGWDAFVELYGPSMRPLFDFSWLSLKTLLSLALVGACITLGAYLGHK

Compound: Cc1c(C(=O)O)c(-c2cccc(N3CCN(c4ccc(NS(=O)(=O)c5ccc(N[C@H](CCN(C)C)CSc6ccccc6)c([N+](=O)[O-])c5)cc4)CC3)c2)c(-c2ccc(Cl)cc2)n1C [Compound 4]
Chemical stability [1]: excellent chemical stability
Ki [2]: < 1 nM
Ki [3]: < 1 nM

Compound: Cc1cc(-c2cccc(N3CCN(c4ccc(NS(=O)(=O)c5ccc(N[C@H](CCN(C)C)CSc6ccccc6)c([N+](=O)[O-])c5)cc4)CC3)c2)c(-c2ccc(Cl)cc2)n1C [Compound 7]
Inhibition of cell growth in H146 ([4]; at concentrations as high as 10 μM): completely inactive

Times less potent than compound 4 in binding to Bcl-2 [5]: 100 times
Compound: Cc1c(Cl)c(-c2cccc(N3CCN(c4ccc(NS(=O)(=O)c5ccc(N[C@H](CCN(C)C)CSc6ccccc6)c([N+](=O)[O-])c5)cc4)CC3)c2)c(-c2ccc(Cl)cc2)n1C [Compound 13, (R)-N-(4-(4-(3-(4-Chloro-2-(4-chlorophenyl)-1,5-dimethyl-1H-pyrrol-3-yl)phenyl)piperazin-1-yl)phenyl)-4-(4-(dimethylamino)-1-(phenylthio)butan-2-ylamino)-3-nitrobenzenesulfonamide]
Times less potent than compound 4 in H146 cell growth inhibition ([4]; versus 4): > 100 times

Times less potent than compound 4 in binding to Bcl-2 [5]: 100 times
Compound: Cc1c(C(F)(F)F)c(-c2cccc(N3CCN(c4ccc(NS(=O)(=O)c5ccc(N[C@H](CCN(C)C)CSc6ccccc6)c([N+](=O)[O-])c5)cc4)CC3)c2)c(-c2ccc(Cl)cc2)n1C [Compound 14, (R)-N-(4-(4-(3-(2-(4-Chlorophenyl)-1,5-dimethyl-4-(trifluoromethyl)-1H-pyrrol-3-yl)phenyl)piperazin-1-yl)phenyl)-4-(4-(dimethylamino)-1-(phenylthio)butan-2-ylamino)-3-nitrobenzenesulfonamide]
Times less potent than compound 4 in H146 cell growth inhibition ([4]; versus 4): > 100 times

Times less potent than compound 4 in binding to Bcl-2 [5]: > 10 times
Compound: Cc1c(C#N)c(-c2cccc(N3CCN(c4ccc(NS(=O)(=O)c5ccc(N[C@H](CCN(C)C)CSc6ccccc6)c([N+](=O)[O-])c5)cc4)CC3)c2)c(-c2ccc(Cl)cc2)n1C [Compound 15, (R)-N-(4-(4-(3-(2-(4-Chlorophenyl)-4-cyano-1,5-dimethyl-1H-pyrrol-3-yl)phenyl)piperazin-1-yl)phenyl)-4-(4-(dimethylamino)-1-(phenylthio)butan-2-ylamino)-3-nitrobenzenesulfonamide]
Times less potent than compound 4 in H146 cell growth inhibition ([4]; versus 4): 8 times

Compound: CN(C)CC[C@H](CSc1ccccc1)Nc1ccc(S(=O)(=O)Nc2ccc(N3CCN(c4cccc(-c5c(C(=O)O)c(C(F)(F)F)n(C)c5-c5ccc(Cl)cc5)c4)CC3)cc2)cc1[N+](=O)[O-] [Compound 16, (R)-5-(4-Chlorophenyl)-4-(3-(4-(4-(4-(4-(dimethylamino)-1-(phenylthio)butan-2-ylamino)-3-nitrophenylsulfonamido)phenyl)piperazin-1-yl)phenyl)-1-methyl-2-(trifluoromethyl)-1H-pyrrole-3-carboxylic acid]
Times less potent than compound 4 in H146 cell growth inhibition ([4]; versus 4): 8 times

Compound: CN(C)CC[C@H](CSc1ccccc1)Nc1ccc(S(=O)(=O)Nc2ccc(N3CCN(c4cccc(-c5c(C(=O)NS(C)(=O)=O)ncn5-c5ccc(Cl)cc5)c4)CC3)cc2)cc1[N+](=O)[O-] [Compound 23, (R)-1-(4-Chlorophenyl)-5-(3-(4-(4-(4-(4-(dimethylamino)-1-(phenylthio)butan-2-ylamino)-3-nitrophenylsulfonamido)phenyl)piperazin-1-yl)phenyl)-N-(methylsulfonyl)-1H-imidazole-4-carboxamide]
Cellular activity in H146 [4]: minimal activity

Compound: CN(C)CC[C@H](CSc1ccccc1)Nc1ccc(S(=O)(=O)Nc2ccc(N3CCN(c4cccc(-c5c(C(=O)NS(C)(=O)=O)cnn5-c5ccc(Cl)cc5)c4)CC3)cc2)cc1[N+](=O)[O-] [Compound 24, (R)-1-(4-Chlorophenyl)-5-(3-(4-(4-(4-(4-(dimethylamino)-1-(phenylthio)butan-2-ylamino)-3-nitrophenylsulfonamido)phenyl)piperazin-1-yl)phenyl)-N-(methylsulfonyl)-1H-pyrazole-4-carboxamide]
Cellular activity in H146 [4]: minimal activity

Compound: CN(C)CC[C@H](CSc1ccccc1)Nc1ccc(S(=O)(=O)Nc2ccc(N3CCN(c4cccc(-c5c(C(=O)O)nn(C)c5-c5ccc(Cl)cc5)c4)CC3)cc2)cc1[N+](=O)[O-] [Compound 25, (R)-5-(4-Chlorophenyl)-4-(3-(4-(4-(4-(4-(dimethylamino)-1-(phenylthio)butan-2-ylamino)-3-nitrophenylsulfonamido)phenyl)piperazin-1-yl)phenyl)-1-methyl-1H-pyrazole-3-carboxylic acid]
Cellular activity in H146 [4]: minimal activity

Compound: Cc1c(C(=O)O)c(-c2cccc(N3CCN(c4ccc(NS(=O)(=O)c5ccc(N[C@H](CCN(C)C)CSc6ccccc6)c([N+](=O)[O-])c5)cc4)CC3)c2)c(-c2ccc(Cl)cc2)n1C(C)C [Compound 28]
Times more potent than compound 4 in H146 cell growth inhibition ([4]; versus 4): 20 times

Compound: CCCn1c(C)c(C(=O)O)c(-c2cccc(N3CCN(c4ccc(NS(=O)(=O)c5ccc(N[C@H](CCN(C)C)CSc6ccccc6)c([N+](=O)[O-])c5)cc4)CC3)c2)c1-c1ccc(Cl)cc1 [Compound 29, (R)-5-(4-Chlorophenyl)-4-(3-(4-(4-(4-(4-(dimethylamino)-1-(phenylthio)butan-2-ylamino)-3-nitrophenylsulfonamido)phenyl)piperazin-1-yl)phenyl)-2-methyl-1-propyl-1H-pyrrole-3-carboxylic acid]
Times less potent than compound 5 in H146 cell growth inhibition [4]: > 5 times
Times less potent than compound 28 in H146 cell growth inhibition [4]: > 10 times

Compound: CCCCn1c(C)c(C(=O)O)c(-c2cccc(N3CCN(c4ccc(NS(=O)(=O)c5ccc(N[C@H](CCN(C)C)CSc6ccccc6)c([N+](=O)[O-])c5)cc4)CC3)c2)c1-c1ccc(Cl)cc1 [Compound 30, (R)-1-Butyl-5-(4-chlorophenyl)-4-(3-(4-(4-(4-(4-(dimethylamino)-1-(phenylthio)butan-2-ylamino)-3-nitrophenylsulfonamido)phenyl)piperazin-1-yl)phenyl)-2-methyl-1H-pyrrole-3-carboxylic acid]
Times less potent than compound 5 in H146 cell growth inhibition [4]: > 5 times
Times less potent than compound 28 in H146 cell growth inhibition [4]: > 10 times

Binding to Mcl-1 [7]: no appreciable binding
Compound: CCn1c(C)c(C(=O)NS(C)(=O)=O)c(-c2cccc(N3CCN(c4ccc(NS(=O)(=O)c5ccc(N[C@H](CCN(C)C)CSc6ccccc6)c([N+](=O)[O-])c5)cc4)CC3)c2)c1-c1ccc(Cl)cc1 [Compound 31, (R)-5-(4-Chlorophenyl)-4-(3-(4-(4-(4-(4-(dimethylamino)-1-(phenylthio)butan-2-ylamino)-3-nitrophenylsulfonamido)phenyl)piperazin-1-yl)phenyl)-1-ethyl-2-methyl-N-(methylsulfonyl)-1H-pyrrole-3-carboxamide]
Cleavage of PARP and caspase-3 in H146 tumor tissue [6]: robust cleavage of PARP and caspase-3
Antitumor activity ([8]; 15 mg/kg i.v.): strong antitumor activity
Tumor regression ([8]; 15 mg/kg i.v.): partial tumor regression

IC50 ([9]; read-out: IC50, cancer cell growth inhibition): 1 to 2 nM
IC50 ([9]; read-out: IC50, cell growth inhibition): 1 to 2.3 nM
Weight loss ([8]; H146 xenograft efficacy study, 15 mg/kg i.v., during or after treatment): < 5%
Compound: Cc1c(C(=O)NS(C)(=O)=O)c(-c2cccc(N3CCN(c4ccc(NS(=O)(=O)c5ccc(N[C@H](CCN(C)C)CSc6ccccc6)c([N+](=O)[O-])c5)cc4)CC3)c2)c(-c2ccc(Cl)cc2)n1C(C)C [Compound 32, (R)-5-(4-Chlorophenyl)-4-(3-(4-(4-(4-(4-(dimethylamino)-1-(phenylthio)butan-2-ylamino)-3-nitrophenylsulfonamido)phenyl)piperazin-1-yl)phenyl)-1-isopropyl-2-methyl-N-(methylsulfonyl)-1H-pyrrole-3-carboxamide]
Cleavage of PARP and caspase-3 in H146 tumor tissue [6]: robust cleavage of PARP and caspase-3
Binding to Mcl-1 [7]: no appreciable binding; also recorded: does not show any appreciable binding
Times more potent than compound 1 in cell growth inhibition ([9]; versus 1, each of H1963, H187, H1417, based on IC50): > 50 times
Times more potent than compound 2 in cell growth inhibition ([9]; versus 2, each of H1963, H187, H1417, based on IC50): > 10 times
Antitumor activity ([8]; 15 mg/kg i.v.): strong antitumor activity
Tumor regression ([8]; 15 mg/kg i.v.): rapid, complete and durable tumor regression; also recorded: rapid, complete and persistent tumor regression
Mice with measurable tumors, of 8 treated ([8]; day 62, 18 days after end of treatment, 15 mg/kg i.v.): none
Average tumor size ([8]; day 117, 8 mice, 130 mm^3 at start of treatment (day 33)): 47 mm^3
Mice without measurable tumors ([8]; day 117, 74 days after end of treatment, 8 mice, 15 mg/kg i.v.): 50%
